According to EPA's CvTdb concentration-time database:
“And” between values parts separate entries of the source, which are not always exact repeats. Equal entries are not always repeated.

Experiments:
[1] = test system: human; assay: negative times count back from the end of exposure; settings: dosed: toluene, 200 mg/m^3, inhalation, duration: 2 hr, male
Procedure, shortened: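 Points were largely digitised from plot screenshots with WebPlotDigitizer or otherwise copied from tables, and they remain in the units each source reported. They come from published in vivo toxicokinetic studies and two structured collections. Sampling and analytical methods follow each source and were often not reported.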

[2] = test system: Rat; assay: concentration in plasma after dosing; settings: dosed: Tamoxifen citrate, 0.3 mg/kg, iv, Male, Sprague-Dawley
[3] = test system: Rat; assay: concentration in plasma after dosing; settings: dosed: Tamoxifen citrate, 0.3 mg/kg, iv, Male, Sprague-Dawley; remark: listed apart in the source
[4] = test system: Rat; assay: concentration in plasma after dosing; settings: dosed: Tamoxifen citrate, 0.3 mg/kg, iv, Female, Sprague-Dawley
[5] = test system: Rat; assay: concentration in plasma after dosing; settings: dosed: Tamoxifen citrate, 0.3 mg/kg, iv, Female, Sprague-Dawley; remark: listed apart in the source
[6] = test system: Rat; assay: concentration in plasma after dosing; settings: dosed: Tamoxifen citrate, 0.3 mg/kg, iv, Male, Sprague-Dawley; remark: listed apart in the source
[7] = test system: Rat; assay: concentration in plasma after dosing; settings: dosed: Tamoxifen citrate, 0.3 mg/kg, iv, Female, Sprague-Dawley; remark: listed apart in the source
[8] = test system: Rat; assay: concentration in plasma after dosing; settings: dosed: Tamoxifen citrate, 0.3 mg/kg, iv, Male, Sprague-Dawley; remark: listed apart in the source
[9] = test system: Rat; assay: concentration in plasma after dosing; settings: dosed: Tamoxifen citrate, 0.3 mg/kg, iv, Female, Sprague-Dawley; remark: listed apart in the source
[10] = test system: Rat; assay: concentration in plasma after dosing; settings: dosed: Tamoxifen citrate, 0.3 mg/kg, iv, Sprague-Dawley
[11] = test system: rat; assay: concentration in blood after dosing; settings: dosed: halothane, 50000 ppm, dermal, duration: 4 hr, male, F344
[12] = test system: rat; assay: concentration in blood after dosing; settings: dosed: halothane, 50000 ppm, dermal, duration: 4 hr, male, F344; remark: listed apart in the source
[13] = test system: rat; assay: concentration in blood after dosing; settings: dosed: halothane, 50000 ppm, dermal, duration: 4 hr, male, F344; remark: listed apart in the source
[14] = test system: rat; assay: concentration in blood after dosing; settings: 50000 ppm, dermal, duration: 4 hr, male, F344
[15] = test system: rat; assay: concentration in blood after dosing; settings: dosed: isoflurane, 50000 ppm, dermal, duration: 4 hr, male, F344
[16] = test system: rat; assay: concentration in blood after dosing; settings: dosed: isoflurane, 50000 ppm, dermal, duration: 4 hr, male, F344; remark: listed apart in the source
[17] = test system: rat; assay: concentration in blood after dosing; settings: dosed: isoflurane, 50000 ppm, dermal, duration: 4 hr, male, F344; remark: listed apart in the source
[18] = test system: rat; assay: concentration in blood after dosing; settings: dosed: isoflurane, 50000 ppm, dermal, duration: 4 hr, male, F344; remark: listed apart in the source
[19] = test system: rat; assay: concentration in blood after dosing; settings: dosed: isoflurane, 50000 ppm, dermal, duration: 4 hr, male, F344; remark: listed apart in the source

## O=C(O)CNC(=O)c1ccccc1 [hippuric acid]
[1]; 3.981 h
  amount in urine after dosing: 2.61 µmol/min
[1]; 7.978 h
  amount in urine after dosing: 0.699 µmol/min
[1]; 12.06 h
  amount in urine after dosing: 0.451 µmol/min
[1]; 20.04 h
  amount in urine after dosing: 0.258 µmol/min
[1]; -49 s, during exposure
  amount in urine after dosing: 4.88 µmol/min

## CC/C(=C(\c1ccccc1)c1ccc(OCCN(C)C)cc1)c1ccccc1 [Tamoxifen, free base]
[2]; 1 h
  concentration in plasma: 5.39 ng/mL
[2]; 2 h
  concentration in plasma: 5.6 ng/mL
[2]; 4 h
  concentration in plasma: 5.43 ng/mL
[2]; 8 h
  concentration in plasma: 4.84 ng/mL
[3]; 0.25 h
  concentration in plasma: 17.9 ng/mL
[3]; 0.5 h
  concentration in plasma: 14 ng/mL
[3]; 1 h
  concentration in plasma: 9.45 ng/mL
[3]; 2 h
  concentration in plasma: 5.39 ng/mL
[3]; 4 h
  concentration in plasma: 13 ng/mL
[4]; 1 h
  concentration in plasma: 11.8 ng/mL
[4]; 2 h
  concentration in plasma: 6.28 ng/mL
[4]; 4 h
  concentration in plasma: 4.6 ng/mL
[5]; 0.25 h
  concentration in plasma: 10.6 ng/mL
[5]; 0.5 h
  concentration in plasma: 11.7 ng/mL
[5]; 1 h
  concentration in plasma: 7.86 ng/mL
[5]; 2 h
  concentration in plasma: 6.98 ng/mL
[5]; 4 h
  concentration in plasma: 4.36 ng/mL
[6]; 0.25 h
  concentration in plasma: 27.8 ng/mL
[6]; 0.5 h
  concentration in plasma: 21.3 ng/mL
[6]; 1 h
  concentration in plasma: 12.5 ng/mL
[6]; 2 h
  concentration in plasma: 7.97 ng/mL
[6]; 4 h
  concentration in plasma: 4.45 ng/mL
[7]; 0.25 h
  concentration in plasma: 19.2 ng/mL
[7]; 0.5 h
  concentration in plasma: 16.9 ng/mL
[7]; 1 h
  concentration in plasma: 12.4 ng/mL
[7]; 2 h
  concentration in plasma: 8.82 ng/mL
[7]; 4 h
  concentration in plasma: 4.36 ng/mL
[8]; 0.25 h
  concentration in plasma: 23.4 ng/mL
[8]; 0.5 h
  concentration in plasma: 17.5 ng/mL
[8]; 1 h
  concentration in plasma: 11.1 ng/mL
[8]; 2 h
  concentration in plasma: 6.63 ng/mL
[8]; 4 h
  concentration in plasma: 4.12 ng/mL
[9]; 0.25 h
  concentration in plasma: 9.8 ng/mL
[9]; 0.5 h
  concentration in plasma: 7.72 ng/mL
[9]; 1 h
  concentration in plasma: 6.48 ng/mL
[9]; 2 h
  concentration in plasma: 6.85 ng/mL
[9]; 4 h
  concentration in plasma: 5.08 ng/mL
[10]; 0.25 h, Female
  concentration in plasma: 7.64 ng/mL and 17.2 ng/mL
[10]; 0.25 h, Male
  concentration in plasma: 7.83 ng/mL
[10]; 0.5 h, Female
  concentration in plasma: 7.57 ng/mL and 13.4 ng/mL
[10]; 0.5 h, Male
  concentration in plasma: 8.42 ng/mL
[10]; 1 h, Female
  concentration in plasma: 5.28 ng/mL
[10]; 1 h, Male
  concentration in plasma: 5.43 ng/mL
[10]; 2 h, Male
  concentration in plasma: 4.66 ng/mL
[10]; 4 h, Male
  concentration in plasma: 5.32 ng/mL
[10]; 8 h, Male
  concentration in plasma: 5.19 ng/mL

## FC(F)(F)C(Cl)Br (stereo unspecified) [halothane]
[11]; 0.5 h
  concentration in blood: 1420 ng/mL
[11]; 1 h
  concentration in blood: 2310 ng/mL
[11]; 2 h
  concentration in blood: 2600 ng/mL
[11]; 3 h
  concentration in blood: 3360 ng/mL
[11]; 4 h
  concentration in blood: 2720 ng/mL
[12]; 0.5 h
  concentration in blood: 3130 ng/mL
[12]; 1 h
  concentration in blood: 4930 ng/mL
[12]; 2 h
  concentration in blood: 5210 ng/mL
[12]; 3 h
  concentration in blood: 5410 ng/mL
[12]; 4 h
  concentration in blood: 7710 ng/mL
[13]; 0.5 h
  concentration in blood: 1300 ng/mL
[13]; 2 h
  concentration in blood: 3220 ng/mL
[13]; 3 h
  concentration in blood: 3020 ng/mL
[13]; 4 h
  concentration in blood: 2520 ng/mL
[14]; 0.5 h, dosed: halothane
  concentration in blood: 623 ng/mL
[14]; 1 h, dosed: halothane
  concentration in blood: 2040 ng/mL
[14]; 2 h, dosed: halothane
  concentration in blood: 2110 ng/mL
[14]; 3 h, dosed: halothane
  concentration in blood: 2720 ng/mL
[14]; 4 h, dosed: halothane
  concentration in blood: 2190 ng/mL

## FC(F)OC(Cl)C(F)(F)F (stereo unspecified) [isoflurane]
[15]; 2 h
  concentration in blood: 1120 ng/mL
[15]; 3 h
  concentration in blood: 1520 ng/mL
[15]; 4 h
  concentration in blood: 1210 ng/mL
[16]; 0.5 h
  concentration in blood: 1120 ng/mL
[16]; 1 h
  concentration in blood: 2500 ng/mL
[16]; 2 h
  concentration in blood: 3610 ng/mL
[16]; 3 h
  concentration in blood: 3220 ng/mL
[16]; 4 h
  concentration in blood: 2520 ng/mL
[17]; 0.5 h
  concentration in blood: 19.6 ng/mL
[17]; 2 h
  concentration in blood: 1730 ng/mL
[17]; 3 h
  concentration in blood: 2030 ng/mL
[17]; 4 h
  concentration in blood: 824 ng/mL
[18]; 0.5 h
  concentration in blood: 510 ng/mL
[18]; 1 h
  concentration in blood: 699 ng/mL
[18]; 2 h
  concentration in blood: 1610 ng/mL
[18]; 3 h
  concentration in blood: 1720 ng/mL
[18]; 4 h
  concentration in blood: 915 ng/mL
[19]; 0.5 h
  concentration in blood: 418 ng/mL
[19]; 1 h
  concentration in blood: 1010 ng/mL
[19]; 3 h
  concentration in blood: 1610 ng/mL
[19]; 4 h
  concentration in blood: 516 ng/mL
[14]; 0.5 h, dosed: isoflurane
  concentration in blood: 614 ng/mL
[14]; 1 h, dosed: isoflurane
  concentration in blood: 810 ng/mL and 1520 ng/mL
[14]; 2 h, dosed: isoflurane
  concentration in blood: 1610 ng/mL and 1420 ng/mL
[14]; 3 h, dosed: isoflurane
  concentration in blood: 1520 ng/mL
[14]; 4 h, dosed: isoflurane
  concentration in blood: 706 ng/mL
